Test: Toxicity liver stage against HepG2, at 10uM
Type: cell-based
Design: test concentration 10 uM, cell line HepG2-A16-CD81EGFP
Conditions: human, HepG2-A16-CD81EGFP cells; read-out: INHIBITION
Summary of the method: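 Uninfected HepG2-A16-CD81EGFP cells, 3 × 10^3 per well, 1536-well, plated on prespotted compound at 10 μM final, parasite-free screening media added to match infected plates; puromycin 10 μM positive, DMSO 0.5% negative; run in parallel with 48 h PbLuc assay at 37 °C, 5% CO2; viability by CellTiter-Glo luminescence, normalized to controls.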

SMILES	cytotoxicity at 10 µM [%]
CCNc1nc2c(s1)C(=O)CN(C(=O)NCCc1ccccc1)C2	3.3
Cc1cc2[nH]c(CN3CCOC(Cc4ccccc4)C3)cc(=O)n2n1 (stereo unspecified)	-24.1
COCCN(CCOC)C(=O)c1ccoc1C	6.72
CN(C)C(=O)N1CC[C@H]2[C@H]1CCN2c1nncs1	-1.19
COCc1ccccc1CNCc1c(C(C)C)nn(C)c1N(C)C	-7.83
Cc1ccc(Br)cc1C(=O)Nc1cc(C(N)=O)n(C)c1	1.41
Cc1nc(C2CCCN(C(=O)Cn3ccccc3=O)C2)sc1C (stereo unspecified)	1.5
CC(C)Cn1cncc1CNC(=O)c1cccc(Cn2cccn2)c1	-3.12
CN(CCCc1cnn(C)c1)C(=O)C1CCC(=O)N(C2CCCC2)C1 (stereo unspecified)	5.89
Cc1c(C(=O)N2CCCOCC2)nnn1-c1cccc2cnccc12	11.8
COc1nccnc1N1CCN(Cc2cccc(C)c2)C(=O)C1	-0.408
CO[C@@H]1CCN(C(=O)Cc2cccc(F)c2)[C@H]1Cc1cccnc1	-4.89
COCC(NC(=O)NCc1ccc(C)c(F)c1)c1ccco1 (stereo unspecified)	4.96
Cc1noc(NC(=O)c2ccc(Br)s2)n1	-1.35
CCCN(Cc1cnn(C)c1)S(=O)(=O)c1ccc(F)c(C#N)c1	6.69
CSc1ccccc1C(=O)N(C)C1CCCN(CCc2ccccc2)C1 (stereo unspecified)	-8.52
CCc1csc(CNC(=O)C(CC)n2cccn2)n1 (stereo unspecified)	-0.651
Cc1ccc(N2Cc3cnn(C)c3C(COCC3CC3)C2)nn1 (stereo unspecified)	3.28
CCC(C)C(=O)Nc1ccc2oc(=O)n(CCN(C)C)c2c1 (stereo unspecified)	-14.8
Cc1noc(C(C)N(C)Cc2ccco2)n1 (stereo unspecified)	6.6
COC(=O)c1cc(OCC2CCC2)cc(C(=O)NCC(C)(C)O)c1	4.01
COc1cn(CC(=O)N2CCN(c3ccc(Cl)cc3)CC2)c(C)cc1=O	1.82
CNC(=O)CN1CCC(CN(C)Cc2ccc(C)cc2C)CC1	4

SMILES	cytotoxicity at 10 µM [%]
O=S1(=O)c2ccccc2C(O)CN1CCO (stereo unspecified)	2.37
CCn1ncc2c(C(F)(F)F)cc(-c3cnn(C)c3)nc21	3.67
O=C(C[S+]([O-])Cc1cccc(F)c1)NC1CCCC1 (stereo unspecified)	1.79
CC1N(CC2CC2)C(=O)COC12CCN(C(=O)c1cccs1)CC2 (stereo unspecified)	-3.64
CN(Cc1cnn(C)c1)C(=O)c1ccc(Cl)c(N2CCNC2=O)c1	-10.8
CCOc1ccc(N(C)S(=O)(=O)c2c[nH]c(C(C)C)n2)cc1	-4.52
COc1ccc(CN2C[C@@H](F)[C@@H](OCc3nc4cnccc4[nH]3)C2)cn1	2.08
COc1cccc(CCC(=O)N2CCC[C@@H](N)[C@@H]2c2ccccc2F)c1	8.3
CN(CCOc1cccc(F)c1)CC(=O)Nc1ccncc1	9.16
O=C(COCC(F)(F)F)NC1CCCc2cc(OC(F)F)ccc21 (stereo unspecified)	-5.36
CS(=O)(=O)NCc1nnc2n1CCN(Cc1ccc(F)cc1)C2	-72.7
CCC(=O)N1CCN(C(=O)Cn2cccn2)CC1	0.661
Cn1ccnc(Sc2ccc(O)cc2)c1=O	6.64
Cc1noc(C)c1CNC(=O)NCCC(=O)N1CCCc2ccccc21	-0.353
O=C1CCSCC(C(=O)NCc2nc(-c3ccccc3)no2)N1 (stereo unspecified)	-4.66
Oc1cc(-c2cccs2)nc(C2CCCN(CC3=CCCOC3)C2)n1 (stereo unspecified)	-5.56
c1ccc(-c2nc(CN3CCCCC3Cn3cncn3)co2)cc1 (stereo unspecified)	-14.4
O=C(Cc1cccc(F)c1F)N1CCOC(c2cccc(O)c2)C1 (stereo unspecified)	0.0788
CS(=O)(=O)NCC1CCCN(C(=O)c2ccc3c(c2)CCCC3)C1 (stereo unspecified)	-3.54
O=C(NCCCOCC1CC1)Nc1ccc(-n2cncn2)c(F)c1	-0.132
O=C(c1ccc2c(c1)COC2)N1CCCN(Cc2cscn2)CC1	0.0102
Cc1noc(C)c1CN1CC[C@H]2C[C@@H](c3ccncn3)O[C@@H]2C1	-3.04
CN(C)Cc1ccnc(C2CCCN2Cc2cccc(F)c2F)n1 (stereo unspecified)	2.22

SMILES	cytotoxicity at 10 µM [%]
Cc1cccc(C2(C(=O)NCC3CN(C)CCO3)CC2)c1 (stereo unspecified)	-7.45
Cc1nccn1-c1ccc(NS(=O)(=O)c2cnn(C)c2)cn1	-6.38
COCCN1CCN(C(=O)c2ccc(C)cc2F)[C@H]2CS(=O)(=O)C[C@H]21	-11.4
Cc1nonc1CC(=O)N1C[C@H]2CC[C@@H](C1)N(Cc1ccccc1)C2=O	-11.6
O=C(COc1ccccc1NCc1ccc(F)cc1)N1CCOCC1	-2.82
O=C(CCSc1ccccc1)NS(=O)(=O)c1ccc2c(c1)OCCO2	-5.69
CCOc1cc(C(=O)NS(=O)(=O)c2cccc(C#N)c2)ccc1OC	-6.69
O=C(c1ccc(=O)[nH]c1)N1CCc2c(nc(-c3cccnc3)[nH]c2=O)C1	9.84
Cc1ccc2c(c1)C1(CCNCC1)CC2NCCO (stereo unspecified)	-105
Cc1noc(CNC(=O)[C@@H](C)NC(=O)OC(C)(C)C)n1	4.91
CN(Cc1cccnc1)CC1CCCN1c1cccnn1 (stereo unspecified)	0.192
Cc1cnn(CCNCc2nnc(Cc3ccccc3)o2)c1	-8.63
CC(C)c1nn(C)c(N(C)C)c1CNC1CCN(C2CC2)CC1	5.6
Cc1ncnc2c1CCN(C(=O)c1ccoc1)CC2	6.73
CN(C)CCO[C@H]1CN(C(=O)c2ccc3c(c2)OCO3)[C@@H]2COC[C@H]12	-151
Cc1cc(F)ccc1NC(=O)Cn1cc(C(=O)O)ccc1=O	-0.555
O=C(NCCn1ccc(-c2ccncc2)n1)C1CC1	-2.08
Cc1nc2c(c(NC(C)C)n1)CCN(C(=O)CCO)CC2	-109
O=C(COc1cccc(F)c1)N1C[C@@H](CN2CCCC2)C[C@H](CO)C1	3.94
Cc1cc(C)n(C2CCCN(C(=O)Cc3cccs3)C2)n1 (stereo unspecified)	-20.8
O=S(=O)(CCN1CCCCC1Cn1cccn1)c1ccccc1 (stereo unspecified)	-8.66
Cc1ccccc1CN1CCN(C(=O)c2ccn(C(C)(C)C)c2)CC1	-0.585
NC(=O)COc1ccc(CNCc2cc(F)ccc2F)cc1	18.5

SMILES	cytotoxicity at 10 µM [%]
CCc1noc(-c2cccc(OCC(=O)NC(C)C)c2)n1	-6.53
CNC(=O)C1CCCCN1C(=O)c1csc(-c2ccc(C)cc2)n1 (stereo unspecified)	11.6
COCCn1ccnc1C1CCCN(c2ncnc3c2CCC3)C1 (stereo unspecified)	1.66
O=C(CC1CSc2nccc(=O)n21)NCc1ccco1 (stereo unspecified)	-7.2
O=C(NS(=O)(=O)c1ccc2c(c1)OCCO2)c1ccc(Br)cc1F	0.553
CC(=O)N1CCOCC2(CN(Cc3ccccn3)CCO2)C1 (stereo unspecified)	-3.28
Cc1cc(C)n(C2CN(CC(O)COc3ccc(F)cc3)C2)n1 (stereo unspecified)	-10.5
CCC(CO)N(Cc1cccnc1)Cc1ccc(-c2ccn[nH]2)s1 (stereo unspecified)	-1.55
CC(O)CN1CCC(CNCc2cn(-c3ccccc3)nn2)CC1 (stereo unspecified)	3.31
Cc1noc(C)c1CCC(=O)N[C@@H]1CC[C@@H](Oc2cccnc2)[C@@H]1O	-2.62
COc1c(CNC2CCOc3ccccc32)c(C(C)C)nn1C (stereo unspecified)	-0.169
Clc1ccccc1OC1CN(CC2CCOC2)C1 (stereo unspecified)	-0.745
CCNC(=O)CN(Cc1ccoc1)C1CCCCC1	7.59
Cn1c(NCC(O)c2ccc(F)c(F)c2)c(C#N)c(=O)n(C)c1=O (stereo unspecified)	-19.9
Cc1ccc2nc(CSCC(=O)Nc3nnc(C(C)C)s3)cc(=O)n2c1	-4.44
C=C(C)CN(CC)Cc1nc(CC)no1	12.6
Cc1nc(-c2ccc(Cl)s2)sc1C(=O)NCCCC(N)=O	-5.6
CCCc1nc(N2CCCC(C)C2)c2c(n1)c(C)nn2CC (stereo unspecified)	15.6
CCS(=O)(=O)N1CCC(c2nnc(C3CC3)o2)CC1	-10.7
Cc1cccc(C(=O)N2CCO[C@H]3[C@H](OCCN(C)C)CC[C@@H]32)n1	3.31
Cc1ncc(Cl)c(C(=O)N2CCCC(n3nc(C)nc3C)C2)n1 (stereo unspecified)	-0.426
O=C1CC2(CCSC2)C(=O)N1Cc1coc(-c2cccc(F)c2)n1 (stereo unspecified)	-0.237
COc1ccc(CNC2CCc3ncnn3C2)cc1OCC1CC1 (stereo unspecified)	-8.74

SMILES	cytotoxicity at 10 µM [%]
CC(C)c1nc(-c2cc(C(=O)NCCCO)c3ccccn23)cs1	9.7
O=c1c2c(ncn1CCCO)nc1n2CCC1	-3.89
Cc1noc([C@@H]2CC[C@@H]3[C@@H](CCN3c3nnc(C)s3)O2)n1	9.28
Cc1cc(CNC(=O)CC2CN(C(=O)OC(C)(C)C)C2)ccc1F	4.21
Cc1ccccc1C(C(=O)NCCS(C)(=O)=O)N(C)C (stereo unspecified)	11.2
CN(Cc1cn2c(n1)CN(C(=O)c1ccc[nH]1)CC2)Cc1ccco1	-3.55
COC[C@]12COC[C@H]1CN(C(=O)c1ccc(F)cc1C)C2	-135
O=C(NCc1csc2ccc(Cl)cc12)c1cc2n(n1)CCNC2	-0.699
COc1ccccc1CC(=O)NC(CC(=O)O)c1ccc(F)cc1 (stereo unspecified)	-4.24
O=C(NCC1CC1)[C@H]1C[C@H]2OCC[C@H]2N(Cc2ccoc2)C1	-3.01
Cc1nc(CN2CCC(C(=O)O)(n3ccc(C(C)C)n3)CC2)co1	-125
Cc1cccc(-c2nc(C)nn2CC(=O)NC(C)C2CC2)c1 (stereo unspecified)	-0.502
COc1ccc(F)cc1-c1ccccc1CC1(C(=O)O)CCOCC1	5.57
O=c1c(CN2CCOCC2)coc2ccc(Cl)cc12	-3.73
CCC1CCCCN1C(=O)Cn1nc(-c2cc(C)oc2C)cc(N)c1=O (stereo unspecified)	2.44
COC(=O)c1ccc(N2CCN(C(=O)CCCc3cn[nH]c3)CC2)cc1	-4.32
CN(CCn1cccn1)C1CCCN(Cc2noc(C3CC3)n2)C1 (stereo unspecified)	15
OCCNC1CCc2cc3c(cc21)OCCO3 (stereo unspecified)	-5.82
Cc1nc(CN2CCN(C3CCOC3)Cc3cccnc32)cs1 (stereo unspecified)	8.91
